Yeast lifespan up: compounds extending yeast replicative lifespan, primary screen, S. cerevisiae, OD615; S. cerevisiae growth with nicotinamide; deaD strain in restrictive glucose medium; inhibition of the nicotinamide effect, % at 10 µM; 130,000 tested, 0.68% active; AID 775, 2007;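 active = inhibition above a set limit, placed 3 SD over the median of all compounds, cut at about 26% in these data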;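 also: 0% = nicotinamide-treated wells and 100% = cells grown without nicotinamide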
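Assay system: DeaD-strain S. cerevisiae. Medium: CSMM-D glucose medium, restrictive. Reagent: nicotinamide, 1.5 mM, co-present with compound. Compound: 10 µM single point, 0.25% DMSO. Schedule: culture preincubation 4 h, compound exposure 48 h, both 30 °C. Detection: absorbance at 615 nm.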
PostGolgi ctrl: growth inhibition of yeast control strain, primary screen, counter-screen for post-Golgi transport modulator project | efflux-deficient yeast background strain, growth absorbance A615, 16 h | inhibition, % at 10 µM | 98,000 tested, 5% active | AID 738, 2007
Yeast growth inh: growth inhibitors of yeast BB579 in restrictive medium, primary screen, yeast lifespan-shortening project, S. cerevisiae; inhibition, % at 10 µM; OD615, 48 h; 140,000 tested, 0.51% active;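 active = inhibition above a set limit, 3 SD over the mean compound inhibition, cut at about 44% in these data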
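System: DeaD yeast strain BB579; buffer or medium: CSMM-D dextrose restrictive medium; technique: OD at 615 nm; schedule: 4 h cell preincubation, 48 h compound exposure, 30 °C humidified; doses: single 10 µM dose; controls: amphotericin B 10 µg/mL, positive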
PostGolgi yeast: phenotypic screen on post-Golgi transport, primary screen; post-Golgi transport phenotypic cell assay; inhibition, % at 10 µM; 98,000 tested, 0.9% active; AID 739, 2007;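 also: yeast cells grown in 1536-well plates; yeast grown about 18 h at 30C before absorbance read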
Active calls of the source: *; / = no result shown. Shown is part of a subset that was picked to be rich in hits. Rule as the data show it, unless noted: active = inhibition above about 30%; inactive = the rest.

SMILES	Yeast lifespan up	PostGolgi ctrl	Yeast growth inh	PostGolgi yeast
O=S(=O)(N1CCCCC1)n1c(Cc2ccccc2)nc2ccccc21	-7.8	37.0*	-42.6	6.8
O=[N+]([O-])c1ccccc1N/N=C\c1ccccc1Cl	-2.4	5.8	-45.7	24.3
O=C(O)CCC(=O)Nc1sc2c(c1C(=O)Nc1cccc3ccccc13)CCCCC2	30.1*	/	-19.0	/
Oc1cccc(/C=N/Nc2cc(N3CCCC3)nc(N3CCCC3)n2)c1	-1.1	/	-38.7	/
Cc1noc(C)c1S(=O)(=O)N(CC(=O)N1CCCCCC1)c1ccc(C(C)C)cc1	-3.3	31.7*	-27.8	-0.7
O=c1c2c3c(sc2nc2n1CCCCC2)CCCC3	-11.7	30.9*	-16.2	-13.9
Cc1ccc(S(=O)(=O)N(CC(=O)NCCSc2ccccn2)c2ccc(C)c(C)c2)cc1	12.6	/	-26.9	/
Cc1ccc2nc(CSc3nnc(Cc4cccs4)n3C3CCCCC3)cc(=O)n2c1	-1.8	39.0*	-24.0	-2.4
O=C(NCC1CCCO1)c1onc(CSc2cccc3ccccc23)c1C(=O)O (centres undefined)	-10.4	5.8	-79.6	-6.6
COc1ccccc1N1CCN(CC(O)c2ccc3cc[nH]c3c2)CC1 (centres undefined)	-12.6	7.4	-9.7	39.1*
OCCn1c(SCCOc2ccccc2F)nc2ccccc21	-0.6	41.2*	-2.5	5.2
O=C(O)Cn1c(SCCOc2ccccc2F)nc2ccccc21	-18.5	-0.6	13.2	31.2*
CCOC(=O)C1=C(C)NC2=C(C(=O)CCC2)C1c1cn(Cc2ccc(Cl)cc2Cl)nc1-c1ccccc1 (centres undefined)	-7.6	24.4	-17.5	-6.1
COc1ccc(CN(C(=O)CSc2nnc(-c3ccc(F)cc3)o2)c2ccc(F)cc2)cc1	4.8	38.3*	-17.4	5.2
CCC(=O)NC(=S)Nc1ccc(NC(=O)c2ccc([N+](=O)[O-])cc2Cl)cc1	-4.5	/	-33.3	/
Cc1c(C)n(CC(O)CN2C(=O)c3ccccc3S2(=O)=O)c2ccccc12 (centres undefined)	-14.1	33.2*	-9.7	2.2
CCOC(=O)c1c(CN2CCCCC2C)oc2ccc(OC)cc12 (centres undefined)	-5.3	-0.6	12.2	30.5*
c1ccc(CCNc2ncnc3scc(C4COc5ccccc5O4)c23)cc1 (centres undefined)	-6.3	43.5*	-37.4	1.5
CCOc1ccc(OCC)c(NC(=O)CN2CCN(c3cccc(C)c3)CC2)c1	0.5	28.2	-18.5	2.6
Cc1ncsc1CCOC(=O)C12CC3CC(CC(C3)C1)C2	4.1	46.4*	5.8	-2.6
Cc1ccc(/C=C/C(=O)c2ccccc(=O)c2O)cc1C	-10.4	/	99.4*	/
CCOc1ccc(N/C(SC)=C(/C#N)C(N)=O)cc1	-9.8	-13.8	-21.1	-0.2
CN1CCN(C(=S)c2ccc([N+](=O)[O-])cc2)CC1	1.3	/	12.6	/
COc1cc(OC)cc(-c2nnc(SCC(=O)N3CCCC3)o2)c1	-7.3	35.1*	-82.0	5.1
Cc1cc(C)c2c(c1)/C(=C/C(=O)c1ccc(Br)s1)C(=O)N2	-9.1	70.8*	-48.5	103.0*
SMILES	Yeast lifespan up	PostGolgi ctrl	Yeast growth inh	PostGolgi yeast
Cc1c(NC2=C(Cl)C(=O)N(c3ccccc3Cl)C2=O)c(=O)n(-c2ccccc2)n1C	-0.4	/	-47.6	/
Cc1cc(C)c(O)c(-c2cc(C(=O)NCc3ccccc3)[nH]n2)c1	-6.6	31.5*	-7.5	-16.1
NC(=O)NC(c1ccccc1)c1cccc2ccccc12 (centres undefined)	-14.8	16.8	-33.5	3.2
O=C(c1sc2cccc(F)c2c1Cl)N1CCN(c2ncccn2)CC1	-3.2	/	-11.6	/
CCN(CC)CCCNC(CC(=O)Nc1cccc([N+](=O)[O-])c1)C(=O)O (centres undefined)	4.3	/	-70.1	/
CCCc1cc(=O)[nH]c(SCC(=O)c2cc(C)n(C(C)COC)c2C)n1 (centres undefined)	-19.7	48.6*	-2.3	-2.9
COCCn1c(-c2ccccc2)nc2ccccc21	-4.6	/	-26.7	/
Cc1ccc2c(c1)c1c3n2CC(=C2C(=O)OC(C)(C)OC2=O)NC3CCC1 (centres undefined)	-26.8	51.0*	-47.9	10.1
Cc1onc(-c2ccccc2Cl)c1C(=O)Nc1sc2c(c1C#N)CCC2	-11.1	30.1*	-59.1	-10.3
Cc1cc(C)c2c(N=NN3CCCCC3)[nH]nc2n1	-7.9	/	85.3*	/
Cn1c(=O)[nH]c(=O)c2c1nc(Sc1nc3ccccc3s1)n2Cc1ccccc1	-8.8	41.1*	-22.0	3.0
O=C(c1cnccn1)N(c1ccccc1)C1(C(=O)NC2CCCC2)CCCCC1	-4.9	12.4	-18.3	-1.3
CC(Sc1nc(-c2ccccc2)cs1)C(=O)Nc1ccc(Cl)cn1 (centres undefined)	-3.2	/	3.2	/
Cc1ccccc1NC(=O)c1ccc(-n2cncn2)nc1	-7.9	20.2	-1.4	-5.3
Cn1c(=O)c2c(nc(CN3CCc4ccccc4C3)n2Cc2cccc(Cl)c2)n(C)c1=O	12.4	33.0*	-32.5	5.0
Cc1ccc(C)c2c1[nH]c1ccccc12	-12.7	13.9	-31.1	3.0
O=C(N/N=C/c1cccc([N+](=O)[O-])c1)C1CC(=O)N(c2ccc(F)cc2)C1 (centres undefined)	9.8	/	-48.8	/
CCOc1ccc(NC(=O)C2CCCN(S(=O)(=O)c3cccc4nsnc34)C2)cc1 (centres undefined)	-4.1	6.7	-69.9	13.6
CCCC(c1nnnn1C1CCCC1)N1CCN(c2ccccc2F)CC1 (centres undefined)	1.4	66.6*	-21.9	19.5
CCn1c(COc2cccc3cccnc23)nnc1SCC(=O)O	-8.5	-6.5	-9.4	23.4
N#Cc1ccc(-n2c(-c3ccccc3)nnc2-c2ccccc2)cc1C#N	-4.2	40.7*	-35.4	3.7
COc1ccc(C)cc1S(=O)(=O)Nc1ccc(F)cc1	-15.7	10.3	-0.5	-6.2
Cc1cc(/C=C(\C#N)C(=O)Nc2ccccc2)c(C)n1-c1ccc2c(c1)OCO2	-9.2	55.4*	-56.7	-5.7
COc1ccc(OC)c(NC(=O)c2c(NC(=O)CCC(=O)O)sc3c2CCCCC3)c1	-2.6	/	1.0	/
NC(=O)c1ccc(C(F)(F)F)n(Cc2ccccc2Cl)c1=O	-4.6	44.4*	-26.8	1.8
SMILES	Yeast lifespan up	PostGolgi ctrl	Yeast growth inh	PostGolgi yeast
CC(C)C(NC(=O)c1ccc(F)cc1)C(=O)OCC(=O)N1CC(=O)Nc2ccccc21 (centres undefined)	-3.7	/	-15.8	/
O=c1c2ccc(Cl)cc2nc(-c2cccc(C(F)(F)F)c2)n1O	52.3	-4.8	0.6	-1.2
O=C(Nc1ccccc1)/C(=C/c1ccccc1)c1ccccc1	-17.2	40.3*	-29.4	-6.4
CCc1ccc2c(c1)/C(=N/N(C)C(=S)NC)C(=O)N2	-14.8	8.2	24.1	-2.8
Cc1ccc(C2Oc3ccccc3C3=C2C(c2cccs2)n2ncnc2N3)cc1 (centres undefined)	4.5	39.4*	-46.7	18.4
CCCCC(=O)Nc1ccc(NC(=S)NC(=O)c2cccs2)cc1OC	2.3	/	-8.2	/
Cn1ncc(C#N)c1/N=C/N1CCOCC1	40.4*	6.7	-54.3	4.6
CC(C)(C)c1n[nH]c2c1CCCC2	28.0*	/	-40.6	/
CCCn1c(-c2cccs2)nc2nc3ccccc3nc21	-32.2	15.7	-40.3	-11.9
CCn1nc(C)c(C2C(C#N)=C(N)OC3=C2C(=O)CC(C)(C)C3)c1C (centres undefined)	-3.7	/	1.6	/
CC1(CC(=O)N/N=C/c2ccc(OCc3ccc(Cl)cc3Cl)cc2)OCCCO1	-25.2	42.4*	-41.3	1.0
